# An excerpt weighted towards active compounds, which were near 2.1% of everything screened.
# DNMT1 block = human DNMT1 methyltransferase inhibitors, primary screen, biochemical, molecular beacon, fluorescence, HinP1I cleavage, uHTS | 360,000 tested, 0.83% active | inhibition (reported as % activation of signal), % at 10 µM | AID 588458, 2011 | DNA (cytosine-5)-methyltransferase 1 (Homo sapiens), P26358; in the data active = inhibition above about 50%
# GRK2 inh = compounds blocking aptamer binding on GRK2 – biochemical, human GRK2, bead flow cytometry, HTS, primary screen; FAM-aptamer displacement from GRK2; 330,000 tested, 0.59% active; inhibition of aptamer binding, % at 10 µM;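 active = inhibition of aptamer binding above 40%, roughly 3 SD of noise, on plates passing a quality check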;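 note: median bead fluorescence of bound FAM aptamer so fluorescent compounds give negative values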
# STEP block = STEP phosphatase inhibitors, primary screen, biochemical, fluorescence intensity, uHTS | recombinant STEP, OMFP fluorogenic substrate | inhibition, % at 20 µM | 360,000 tested, 0.25% active;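 active = inhibition at 20 µM, scaled per plate between control wells, above about 37%, limit read from the data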;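 note: 0% = DMSO with enzyme and substrate and 100% = substrate only without enzyme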
# Target sequence (P54829 whole entry, looked up): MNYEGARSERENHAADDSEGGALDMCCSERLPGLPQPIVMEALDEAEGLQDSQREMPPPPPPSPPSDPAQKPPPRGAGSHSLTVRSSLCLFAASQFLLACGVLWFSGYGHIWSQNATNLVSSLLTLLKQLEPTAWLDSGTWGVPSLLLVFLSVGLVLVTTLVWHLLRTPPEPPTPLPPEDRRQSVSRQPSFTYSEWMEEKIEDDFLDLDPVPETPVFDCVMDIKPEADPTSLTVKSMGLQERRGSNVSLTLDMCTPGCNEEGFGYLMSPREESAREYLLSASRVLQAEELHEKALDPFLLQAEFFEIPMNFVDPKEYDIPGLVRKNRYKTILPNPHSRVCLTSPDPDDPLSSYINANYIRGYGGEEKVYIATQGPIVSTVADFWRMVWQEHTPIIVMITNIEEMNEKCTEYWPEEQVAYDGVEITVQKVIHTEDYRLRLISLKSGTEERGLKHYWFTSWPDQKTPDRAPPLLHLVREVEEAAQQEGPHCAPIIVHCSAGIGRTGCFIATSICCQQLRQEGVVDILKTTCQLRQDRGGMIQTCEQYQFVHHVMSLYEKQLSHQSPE
#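 Measure: Control-normalized % inhibition with plate pattern correction | Test system: STEP phosphatase, cell-free reaction | Medium: pH 6.0 Bis-Tris with DTT and Tween 20 | Technique: Fluorescence, 480/540 nm | Times: Reaction 20 min, ambient temperature | Doses: Single compound dose of 20 µM, 1% DMSO final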
# SUMO1-SIM PPI = modulators of SUMO1 protein-protein interactions, primary screen, biochemical, uHTS; 360,000 tested, 0.33% active; inhibition, % at 20 µM; SUMO1 binding to a labelled peptide, TR-FRET, 1 h; Small ubiquitin-related modifier 1 (Homo sapiens), P63165; in the data active = inhibition above about 37%
# LMPTP block = LMPTP phosphatase inhibitors, primary screen, biochemical, fluorescence intensity, uHTS. recombinant LMPTP-A, OMFP fluorogenic substrate. 360,000 tested, 0.22% active. Low molecular weight phosphotyrosine protein phosphatase (Homo sapiens), P24666. AID 651560, 2012. inhibition, % at 20 µM;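 active = compounds that cut the enzyme signal by at least half of the control window in the single-dose screen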;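 note: plate controls were DMSO wells with enzyme plus substrate for no effect and substrate without enzyme for full effect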
#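 Test system – LMPTP-A phosphatase enzyme · Quantity – 0.625 nM LMPTP-A final · Reagent – OMFP substrate, 400 µM final · Dosing – one test concentration per compound, 20 µM, with 3% DMSO overall · Timing – 50 min enzyme reaction at room temperature, protected from light · Detection – fluorescence intensity · Controls – substrate-only low control, DMSO enzyme-plus-substrate high control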
# Scp1 inh = Scp-1 phosphatase inhibitors, primary screen, biochemical, colorimetric, uHTS; inhibition, % at 20 µM; Recombinant Scp1, phosphopeptide, malachite green phosphate absorbance; Carboxy-terminal domain RNA polymerase II polypeptide A small phosphatase 1 (Homo …; 340,000 tested, 0.88% active;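 active = inhibition above about 50% at 20 µM, limit read from the data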;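 note: plate controls were DMSO wells with enzyme for no effect and wells lacking enzyme for full effect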
#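 assay system = SCP-1 phosphatase catalytic domain, residues 76-261 | buffer or medium = 50 mM Tris acetate pH 5.5, 0.005% Tween-20, 10 mM MgCl2 | incubation = enzyme reaction 45 min at room temperature, colour 5 min, stabilisation 30 min | signal = Phosphate-binding colour reagent, absorbance read at 630 nm | measure = % inhibition at 20 µM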
# Beacon interf DR = spectral interference with molecular beacon fluorescence, dose response, artefact control for DNMT1 inhibitor project, biochemical, fluorescent molecular beacon; shares compounds with DNMT1 block; spectral interference counter-screen; IC50, µM; 200 tested, under 10 active; AID 602382, 2012; call rule not given here
# DNMT1 inh conf = DNMT1 methyltransferase inhibitor retest, confirmation, biochemical, molecular beacon, fluorescence, single concentration | shares compounds with DNMT1 block | DNMT1 molecular beacon HinP1I cleavage | inhibition, % at 10 µM | 2,300 tested, 8% active;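 active = average inhibition of at least 30% in the single-concentration confirmation test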
# Beacon interf = shows spectral interference in the DNMT1 beacon assay; shares compounds with DNMT1 block; AID 602387; DNMT1 molecular beacon spectral interference counterscreen, fluorescence 485/520; activation (fluorescence interference), % at 10 µM; 2,300 tested, 1% active;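 active = activation of at least 30% at 10 µM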;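 note: DNMT1 catalytic domain with a HinP1I cleavage step and a FAM/dabcyl DNA beacon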
# An asterisk follows results filed as active; / = not tested or not shown.
SMILES,DNMT1 block,GRK2 inh,STEP block,SUMO1-SIM PPI,LMPTP block,Scp1 inh,DNMT1 inh conf,Beacon interf,others
CCCC(=O)Nc1ccc(-c2nc3cc(C)c(C)cc3o2)cc1,56*,5,-1,-1,-2,-3,-1,-5,
O=C(Cn1c(=O)oc2ccccc21)Nc1nc(-c2ccc(Br)cc2)cs1,44,0,1,-3,0,0,-1,0,
N#Cc1c(-c2ccco2)cc(-c2ccccc2)[nH]c1=O,42,2,2,18,8,9,/,/,
CC1=NN2C(=N)/C(=C\c3cc(C)n(Cc4ccccc4)c3C)C(=O)N=C2S1,2,0,-1,-12,0,-1,/,/,
O=C1NC(=Nc2ccccc2Cl)S/C1=C\c1cc([N+](=O)[O-])ccc1O,1,8,0,9,3,-5,/,/,
CCCCCCCC(=O)Nc1ccc(C(=O)N/N=C/c2cccc([N+](=O)[O-])c2)cc1,78*,0,24,0,0,96*,5,2,
O=C(CN1C(=O)/C(=C\c2ccc(F)cc2)Oc2ccccc21)NCc1ccco1,52*,1,1,-1,-1,-5,2,4,
COCCCNC(=O)c1ccc(OC)c(OC2CCN(C(C)C)CC2)c1,2,4,-7,4,-2,-2,/,/,
CCc1noc(C)c1C(=O)N(CC(C)C)c1c(N)n(Cc2ccccc2)c(=O)[nH]c1=O,2,/,2,-1,0,-2,/,/,
CN(C)C(=O)c1ccc(-c2nnc(OCc3nc4ccccc4n3C)c3ccccc23)cc1,1,/,-1,5,-1,1,/,/,
COC(=O)c1ccc(NC(=O)CCS(=O)(=O)c2ccc(Br)s2)cc1,2,0,-5,1,-1,0,/,/,
O=C(O)c1cccc(-c2ccc(/C=N/Nc3ccc([N+](=O)[O-])cc3)o2)c1,-8,25,-8,-23,11,3,/,/,
C=C/C(C)=C/CC1C(=C)CCC2C(C)(C(=O)O)CCCC12C (stereo not drawn),81*,2,0,16,0,4,11,-4,
O=C(c1cc(-c2ccco2)nc2ccccc12)N1CCCC(C(F)(F)F)C1 (stereo not drawn),66*,1,4,5,4,40,1,-2,
O=C(Nc1ccc(Cl)c(Cl)c1)Nn1cnnc1,-4,0,2,3,-1,3,/,/,
COc1ccc(NC(=O)COC(=O)c2c3c(nc4ccccc24)CCCC3)cc1,55*,3,-1,1,1,2,2,4,
Cc1ccc(/C=C/C(=O)N2CCc3ccccc32)o1,86*,9,4,-3,2,52*,8,2,
c1ccc2c(C(c3nnnn3-c3ccc4c(c3)OCCO4)N3CCCCC3)ccnc2c1 (stereo not drawn),/,/,/,4,-1,/,/,/,
CCOc1ccccc1N1Cc2cc(C)c(C)cc2C1,54*,15,0,-1,3,-4,0,1,
O=C(Cn1ncc2c1-c1ccccc1OC2)N1CCc2ccccc21,-2,0,-1,1,1,-5,/,/,
Cc1nn(-c2cccc(Cl)c2)c2nc(-c3ccncc3)cc(C(=O)N3CCOCC3)c12,-3,1,0,2,1,7,/,/,

# Source: PubChem BioAssay
